These results are taken from ChEMBL document CHEMBL3751721, “Development of acridine derivatives as selective Mycobacterium tuberculosis DNA gyrase inhibitors” (Bioorg Med Chem, 2016).

Values after ≈ are worked out from the molar mass of the structure shown. Active and inactive are the calls of the source. The calls are words filed in the database; no cut-off is given here.

In general, IC50 refers to the point on the concentration scale where inhibition reaches its midpoint. One may read the inhibition as the change of the read-out against control, counted positive when it falls. As usually defined, the MIC is the least concentration at which growth counts as inhibited. High values mean weaker potency, low ones greater potency.

Data set [1] can be described thus: Inhibition of Mycobacterium tuberculosis DNA topoisomerase 1.
The nature of data set [2]: Cytotoxicity against mouse RAW264.7 cells assessed as inhibition of cell growth at 50 uM after 72 hrs by MTT assay. The format is cell-based. The essentials:
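RAW 264.7 mouse macrophages exposed to compound at 50 µM for 72 h. Viability read by MTT conversion to formazan, reported as percent inhibition.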
On the technique in general: Tetrazolium dyes change colour on reduction, which living cells bring about.

In data set [3] the test system is Mycobacterium tuberculosis. In words: Inhibition of Mycobacterium tuberculosis DNA topoisomerase 1 assessed as DNA relaxation at 50 uM.
The target of data set [4] is DNA gyrase (Pseudomonas aeruginosa) (UniProt P48372+Q9I7C2). The data set is described as follows: Inhibition of Pseudomonas aeruginosa DNA gyrase assessed as inhibition of DNA supercoiling. The format is protein-complex assay.
For data set [5], the target named is DNA gyrase subunit B (Mycobacterium smegmatis) (UniProt P0C559). In words: Inhibition of Mycobacterium smegmatis GyrB by ATPase assay. To be noted: Mycolicibacterium smegmatis.
DNA gyrase subunit B (Mycobacterium smegmatis), sequence (P0C559 2-675 limits assumed): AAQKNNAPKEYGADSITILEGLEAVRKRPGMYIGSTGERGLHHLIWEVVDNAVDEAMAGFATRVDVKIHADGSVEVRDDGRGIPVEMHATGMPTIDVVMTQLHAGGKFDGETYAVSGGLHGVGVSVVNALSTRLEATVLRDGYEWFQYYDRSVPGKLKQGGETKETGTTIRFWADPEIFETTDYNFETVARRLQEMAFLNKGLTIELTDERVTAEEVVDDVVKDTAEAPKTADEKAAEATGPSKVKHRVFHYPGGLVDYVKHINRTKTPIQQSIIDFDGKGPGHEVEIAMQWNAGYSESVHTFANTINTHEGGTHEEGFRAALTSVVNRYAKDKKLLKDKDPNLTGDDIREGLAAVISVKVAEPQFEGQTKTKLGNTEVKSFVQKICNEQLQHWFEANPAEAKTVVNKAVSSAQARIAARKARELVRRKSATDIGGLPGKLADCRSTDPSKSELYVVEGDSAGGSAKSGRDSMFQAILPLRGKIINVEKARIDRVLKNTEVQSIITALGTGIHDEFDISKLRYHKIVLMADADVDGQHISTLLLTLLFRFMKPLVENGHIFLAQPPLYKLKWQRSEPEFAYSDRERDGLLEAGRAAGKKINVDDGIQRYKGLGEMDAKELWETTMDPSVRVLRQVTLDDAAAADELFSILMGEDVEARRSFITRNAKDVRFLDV
In data set [6] the target is DNA gyrase subunit A/DNA gyrase subunit B (Mycobacterium tuberculosis (strain ATCC 25618 / H37Rv), UniProt P9WG45+P9WG47). The data set is described as follows: Inhibition of Mycobacterium tuberculosis DNA gyrase assessed as inhibition of DNA supercoiling after 30 mins by electrophoresis.
DNA gyrase subunit A/DNA gyrase subunit B, sequence (P9WG45 whole entry): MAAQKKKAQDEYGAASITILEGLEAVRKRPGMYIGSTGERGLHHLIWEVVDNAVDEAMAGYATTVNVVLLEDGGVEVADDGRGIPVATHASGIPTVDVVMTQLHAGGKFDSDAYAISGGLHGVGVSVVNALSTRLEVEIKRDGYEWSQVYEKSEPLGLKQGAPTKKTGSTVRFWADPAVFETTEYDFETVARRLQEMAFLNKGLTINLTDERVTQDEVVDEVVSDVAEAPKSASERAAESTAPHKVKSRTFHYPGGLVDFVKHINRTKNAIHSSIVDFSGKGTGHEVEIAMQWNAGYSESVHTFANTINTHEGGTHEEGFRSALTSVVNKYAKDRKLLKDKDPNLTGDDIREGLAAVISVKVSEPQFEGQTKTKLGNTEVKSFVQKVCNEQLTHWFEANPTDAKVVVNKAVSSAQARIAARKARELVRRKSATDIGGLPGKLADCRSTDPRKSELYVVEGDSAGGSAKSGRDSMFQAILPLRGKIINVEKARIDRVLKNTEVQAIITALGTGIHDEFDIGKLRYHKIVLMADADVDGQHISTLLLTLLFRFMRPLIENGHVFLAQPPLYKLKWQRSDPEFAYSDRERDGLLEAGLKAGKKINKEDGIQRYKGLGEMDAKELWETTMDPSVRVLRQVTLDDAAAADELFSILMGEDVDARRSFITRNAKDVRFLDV
DNA gyrase subunit A/DNA gyrase subunit B, sequence (P9WG47 whole entry): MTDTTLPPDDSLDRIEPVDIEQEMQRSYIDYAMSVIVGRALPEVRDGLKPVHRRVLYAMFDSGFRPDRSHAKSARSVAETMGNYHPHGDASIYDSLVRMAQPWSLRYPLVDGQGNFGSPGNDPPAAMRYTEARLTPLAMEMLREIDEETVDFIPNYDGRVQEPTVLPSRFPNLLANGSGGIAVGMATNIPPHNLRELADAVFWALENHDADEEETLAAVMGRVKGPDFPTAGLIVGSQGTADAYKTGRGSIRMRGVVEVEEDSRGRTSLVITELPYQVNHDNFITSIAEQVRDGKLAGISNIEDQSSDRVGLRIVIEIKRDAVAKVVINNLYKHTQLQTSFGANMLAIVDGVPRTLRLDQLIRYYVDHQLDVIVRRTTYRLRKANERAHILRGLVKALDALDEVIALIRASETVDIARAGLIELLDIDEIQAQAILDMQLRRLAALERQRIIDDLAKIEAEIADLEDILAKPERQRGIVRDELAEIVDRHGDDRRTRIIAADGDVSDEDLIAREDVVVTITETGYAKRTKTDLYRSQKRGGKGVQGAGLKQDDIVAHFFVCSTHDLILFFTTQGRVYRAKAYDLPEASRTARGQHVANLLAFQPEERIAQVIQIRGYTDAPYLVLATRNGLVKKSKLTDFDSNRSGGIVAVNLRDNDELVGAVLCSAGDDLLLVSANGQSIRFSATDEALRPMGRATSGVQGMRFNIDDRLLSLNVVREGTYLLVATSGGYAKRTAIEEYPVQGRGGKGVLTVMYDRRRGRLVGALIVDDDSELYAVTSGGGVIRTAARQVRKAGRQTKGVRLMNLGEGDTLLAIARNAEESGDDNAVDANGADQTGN
Data set [7] relates to Mycobacterium tuberculosis. In words: Antimicrobial activity against Mycobacterium tuberculosis H37Rv ATCC 27294 after 28 days by alamar blue assay. The format is functional. To be noted: H37Rv ATCC 27294, 672 h. In general terms: Alamar Blue is a resazurin reagent that responds to reducing activity.
Data set [8] addresses DNA gyrase (Staphylococcus aureus) (UniProt P0A0K8+P20831). The data set is described as follows: Inhibition of Staphylococcus aureus DNA gyrase assessed as inhibition of DNA supercoiling. It is filed as protein-complex assay.
The test system of data set [9] is Escherichia coli. In words: Inhibition of Escherichia coli DNA gyrase assessed as inhibition of DNA supercoiling.
Data set [10] in a line: Toxicity in zebrafish embryo assessed as atrio-ventricular ratio at 30 uM. On the set-up: species or system Danio rerio. To be noted: in vivo. In outline: (§1)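 Zebrafish embryos from 2 female:3 male breeding, raised in E3 medium at 28 °C. Compound given at 1 to 30 µM in 0.1% DMSO vehicle, 20 µM terfenadine as reference, 4 h incubation. Embryos treated with tricaine, then 30 beats timed per atrium and ventricle. Rate = 1800/time(s) beats/min; AV ratio derived from these counts.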

A short description of data set [11]: Inhibition of zebrafish ERG at 1 to 30 uM. On the set-up: species or system Danio rerio. In outline: as §1
Data set [12] is described as follows: Toxicity in zebrafish embryo assessed as heart rate at 30 uM. On the set-up: species or system Danio rerio. To be noted: in vivo. The essentials: as §1

DNA gyrase (Staphylococcus aureus), sequence (P0A0K8 2-644 limits assumed): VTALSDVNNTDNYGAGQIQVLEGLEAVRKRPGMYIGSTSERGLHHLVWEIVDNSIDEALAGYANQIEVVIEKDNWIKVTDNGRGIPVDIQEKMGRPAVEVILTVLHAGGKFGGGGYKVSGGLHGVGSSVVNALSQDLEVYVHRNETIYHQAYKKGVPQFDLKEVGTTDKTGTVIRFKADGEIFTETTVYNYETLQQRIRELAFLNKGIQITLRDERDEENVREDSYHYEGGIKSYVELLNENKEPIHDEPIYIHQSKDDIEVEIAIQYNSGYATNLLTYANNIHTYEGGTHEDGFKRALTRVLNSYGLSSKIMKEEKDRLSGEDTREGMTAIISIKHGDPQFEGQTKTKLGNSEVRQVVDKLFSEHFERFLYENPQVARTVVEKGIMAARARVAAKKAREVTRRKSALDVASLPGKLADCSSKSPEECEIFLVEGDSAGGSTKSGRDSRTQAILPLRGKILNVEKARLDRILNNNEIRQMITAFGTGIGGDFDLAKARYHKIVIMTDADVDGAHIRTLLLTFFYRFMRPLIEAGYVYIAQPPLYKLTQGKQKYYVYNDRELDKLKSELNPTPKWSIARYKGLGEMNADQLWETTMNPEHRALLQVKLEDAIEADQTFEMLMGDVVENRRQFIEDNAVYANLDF
DNA gyrase (Staphylococcus aureus), sequence (P20831 whole entry partner): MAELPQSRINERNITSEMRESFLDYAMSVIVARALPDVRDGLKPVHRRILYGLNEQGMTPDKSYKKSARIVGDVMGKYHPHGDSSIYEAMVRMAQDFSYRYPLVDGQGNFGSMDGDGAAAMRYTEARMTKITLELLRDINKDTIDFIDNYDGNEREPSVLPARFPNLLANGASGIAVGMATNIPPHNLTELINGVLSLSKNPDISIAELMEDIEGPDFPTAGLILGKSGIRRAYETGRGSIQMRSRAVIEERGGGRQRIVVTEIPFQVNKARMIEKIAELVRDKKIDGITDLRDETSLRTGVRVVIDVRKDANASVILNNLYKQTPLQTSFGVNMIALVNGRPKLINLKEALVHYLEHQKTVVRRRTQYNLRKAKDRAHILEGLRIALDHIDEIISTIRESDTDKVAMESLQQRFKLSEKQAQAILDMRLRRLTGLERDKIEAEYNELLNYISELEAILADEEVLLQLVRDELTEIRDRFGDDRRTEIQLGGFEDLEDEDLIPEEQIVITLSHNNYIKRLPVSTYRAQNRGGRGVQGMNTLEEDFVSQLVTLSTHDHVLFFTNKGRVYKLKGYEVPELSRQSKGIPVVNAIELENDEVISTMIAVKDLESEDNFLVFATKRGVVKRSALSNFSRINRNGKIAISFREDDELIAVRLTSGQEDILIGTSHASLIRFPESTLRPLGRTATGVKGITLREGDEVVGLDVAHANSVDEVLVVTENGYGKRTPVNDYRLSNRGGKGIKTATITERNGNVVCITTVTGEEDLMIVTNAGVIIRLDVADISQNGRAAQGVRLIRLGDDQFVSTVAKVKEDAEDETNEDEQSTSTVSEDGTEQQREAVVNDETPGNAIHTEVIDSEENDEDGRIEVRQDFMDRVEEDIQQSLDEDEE

Turning to `COc1cc(NS(C)(=O)=O)ccc1Nc1c2ccccc2nc2ccccc12` [AMSACRINE], it took 10 µM to reach half-maximal inhibition in data set [1] (IC50).

In the case of `Cc1ccc(S(=O)(=O)Nc2ccc(Nc3c4ccccc4nc4ccc(C)cc34)cc2)cc1`, the inhibition at 72 h, 50 µM in [2] was 27.8%. Moreover, the inhibition entry in data set [3], in data set [4], in [5], in [8] and in data set [9] was “inactive” each time. The IC50 in data set [6] is 9.8 µM. The compound further displayed an MIC in [7] of 27.6 µM (≈ 12.5 µg/mL).

As to `Cc1ccc2nc3ccccc3c(Nc3ccc(NC(=S)Nc4ccc(Cl)cc4)cc3)c2c1`, the inhibition at 72 h, 50 µM in data set [2] turned out to be 26%. The inhibition result in data set [3], in data set [4], in [5], in [8] and in data set [9] was “inactive” in each case. In addition, the IC50 in data set [6] is 11.2 µM. Moreover, it took 26.7 µM (≈ 12.5 µg/mL) to inhibit growth in data set [7] (MIC).

For the compound `O=C(Nc1ccc(Cl)cc1)Nc1ccc(Nc2c3ccccc3nc3ccccc23)cc1`, in [2], the inhibition at 72 h, 50 µM was found to be 26.2%. Further, the inhibition entry in [3], in [4], in data set [5], in [8] and in data set [9] was “inactive” each time. For the same compound, in data set [6], the IC50 was 10.4 µM. The same compound showed an MIC in [7] of 28.5 µM (≈ 12.5 µg/mL).

Consider `O=C(Nc1ccccc1)Nc1ccc(Nc2c3ccccc3nc3ccccc23)cc1`, for which, in data set [2], the inhibition at 72 h, 50 µM was found to be 30.4%. In addition, the inhibition result in [3], in data set [4], in data set [5], in [8] and in data set [9] was “inactive” in each case. In addition, the IC50 in data set [6] came to 32.6 µM. In [7], the minimal inhibitory concentration (MIC) was > 61.8 µM.

As to `Cc1ccc2nc3ccccc3c(Nc3ccc(NC(=S)Nc4ccccc4)cc3)c2c1`, the inhibition at 72 h, 50 µM in [2] was 10.8%. Besides, the inhibition result in data set [3], in data set [4], in data set [5], in [8] and in [9] was “inactive” in each case. For the same compound, the IC50 in [6] was found to be 6.3 µM. Moreover, the MIC in [7] is 7.2 µM (≈ 3.13 µg/mL).

For `O=S(=O)(Nc1ccc(Nc2c3ccccc3nc3ccc(Cl)cc23)cc1)c1ccc(Cl)cc1`, the inhibition at 72 h, 50 µM in [2] is 14.2%. In addition, the inhibition result in data set [3], in [4], in [5], in [8] and in data set [9] was “inactive” throughout. In addition, in data set [6], the IC50 was 12.4 µM. The MIC in data set [7] turned out to be 25.1 µM (≈ 12.4 µg/mL).

`S=C(Nc1ccccc1)Nc1ccc(Nc2c3ccccc3nc3ccccc23)cc1`: in data set [2], the inhibition at 72 h, 50 µM is 29.2%. For the same compound, the inhibition entry in data set [3], in data set [4], in [5], in data set [8] and in data set [9] was “inactive” each time. Besides, the IC50 in [6] is 8.2 µM. This compound came in with an MIC in [7] of 14.9 µM (≈ 6.25 µg/mL).

Regarding `Cc1ccc(S(=O)(=O)Nc2ccc(Nc3c4ccccc4nc4ccccc34)cc2)cc1`, in data set [2], the inhibition at 72 h, 50 µM was found to be 28.4%. The inhibition entry in data set [3], in data set [4], in [5], in data set [8] and in [9] was “inactive” each time. Also, the IC50 in [6] came out at 9.3 µM. Besides, the MIC in data set [7] amounted to 28.4 µM (≈ 12.5 µg/mL).

With `Cc1ccc2nc3ccccc3c(Nc3ccc(NS(=O)(=O)c4ccccc4)cc3)c2c1`, the inhibition at 72 h, 50 µM in data set [2] was 39.6%. Also, the inhibition entry in data set [3], in data set [4], in [5], in data set [8] and in data set [9] was “inactive” throughout. The IC50 in data set [6] came to 5.86 µM. The MIC in [7] amounted to 28.4 µM (≈ 12.5 µg/mL).

In the case of `O=[N+]([O-])c1ccc(S(=O)(=O)Nc2ccc(Nc3c4ccccc4nc4ccc(Cl)cc34)cc2)cc1`, in [2], the inhibition at 72 h, 50 µM was 30.4%. Further, the inhibition entry in data set [3], in [4], in data set [5], in data set [8] and in data set [9] was “inactive” each time. Further, the IC50 in data set [6] was determined as 8.1 µM. The compound further registered an MIC in [7] of 24.8 µM (≈ 12.5 µg/mL).

Regarding `Cc1ccc(NC(=S)Nc2ccc(Nc3c4ccccc4nc4ccccc34)cc2)cc1`, in data set [2], the inhibition at 72 h, 50 µM is 27.4%. The inhibition entry in data set [3], in data set [4], in data set [5], in [8] and in data set [9] was “inactive” each time. In addition, the half-inhibitory concentration (IC50) in data set [6] is 31.1 µM. Also, the minimal inhibitory concentration (MIC) in data set [7] is > 57.5 µM.

In the case of `Cc1ccc2nc3ccccc3c(Nc3ccc(NC(=O)Nc4ccccc4)cc3)c2c1`, the inhibition at 72 h, 50 µM in data set [2] amounted to 24.8%. In addition, the inhibition result in data set [3], in data set [4], in data set [5], in [8] and in [9] was “inactive” throughout. In data set [6], the IC50 came out at 22.1 µM. For the same compound, the MIC in data set [7] is 29.9 µM (≈ 12.5 µg/mL).

Consider `Cc1ccc(NC(=O)Nc2ccc(Nc3c4ccccc4nc4ccc(Cl)cc34)cc2)cc1`, for which the inhibition at 72 h, 50 µM in data set [2] is 29.2%. The inhibition result in data set [3], in data set [4], in data set [5], in [8] and in data set [9] was “inactive” throughout. Besides, the IC50 in data set [6] came to 12.5 µM. This compound also returned an MIC in [7] of 13.8 µM (≈ 6.25 µg/mL).

For `Cc1ccc2nc3ccccc3c(Nc3ccc(NC(=S)Nc4ccc([N+](=O)[O-])cc4)cc3)c2c1`, in data set [2], the inhibition at 72 h, 50 µM is 28.8%. Moreover, the inhibition result in data set [3], in data set [4], in data set [5], in [8] and in data set [9] was “inactive” in each case. Moreover, in data set [6], the IC50 came out at 24.8 µM. In data set [7], the MIC is > 52.1 µM.

With `Cc1ccc(NC(=S)Nc2ccc(Nc3c4ccccc4nc4ccc(Cl)cc34)cc2)cc1`, the inhibition at 72 h, 50 µM in [2] was determined as 25.5%. Also, the inhibition result in data set [3], in [4], in data set [5], in data set [8] and in data set [9] was “inactive” throughout. In addition, the IC50 in data set [6] is 33.9 µM. Besides, the MIC in data set [7] was > 53.3 µM.

Regarding `O=[N+]([O-])c1ccc(NC(=S)Nc2ccc(Nc3c4ccccc4nc4ccccc34)cc2)cc1`, the inhibition at 72 h, 50 µM in [2] was found to be 20.8%. For the same compound, the inhibition result in [3], in data set [4], in [5], in data set [8] and in [9] was “inactive” in each case. In addition, the IC50 in [6] was determined as 13.1 µM. The compound further showed an MIC in data set [7] of 13.4 µM (≈ 6.25 µg/mL).

With `Cc1ccc2nc3ccccc3c(Nc3ccc(NS(=O)(=O)c4ccc(Cl)cc4)cc3)c2c1`, the inhibition at 72 h, 50 µM in data set [2] is 11.8%. Moreover, the Activity entry in [10] and in [12] was “Non-toxic” throughout. Moreover, the “inhibition (INH)” value in data set [11] is “Not Active”. Moreover, the inhibition result in [3], in data set [4], in [5], in data set [8] and in data set [9] was “inactive” each time. Also, the IC50 in [6] came to 5.21 µM. This compound also showed an MIC in data set [7] of 6.59 µM (≈ 3.12 µg/mL).
